This data set can be described thus: Toxicity liver stage against HepG2, at 10uM. As to conditions: human, HepG2-A16-CD81EGFP cells; read-out: INHIBITION
It counts as cell-based. Also noted: test concentration 10 uM, cell line HepG2-A16-CD81EGFP. The procedure, abridged:
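Uninfected HepG2-A16-CD81EGFP cells, 3 × 10^3 per well, 1536-well, plated on prespotted compound at 10 μM final, parasite-free screening media added to match infected plates; puromycin 10 μM positive, DMSO 0.5% negative; run in parallel with 48 h PbLuc assay at 37 °C, 5% CO2; viability by CellTiter-Glo luminescence, normalized to controls.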

For the compound `O=C(NCC(Cc1cccc(F)c1)N1CCCC1=O)c1ccc[nH]c1=O` (configuration not stated), the cytotoxicity at 10 µM is -2.42%.

Regarding `O=C(N1CCOCC1)N1CCc2ncnc(NC3CCC3)c2CC1`, the cytotoxicity at 10 µM was -1.92%.

In the case of `O=C(NCc1cc(Br)cs1)Nc1cn[nH]c1`, the cytotoxicity at 10 µM worked out at 5.85%.

Regarding `CN1CC2(COCCN(C(=O)c3ccco3)C2)OCC1=O` (configuration not stated), the cytotoxicity at 10 µM turned out to be 2.33%.

As for `Cc1nnsc1CNC(=O)CSCc1ccccc1Cl`, the cytotoxicity at 10 µM was -2.85%.

For `CC(=O)NC1CCN(c2nc(N)nc3c2CCCC3)C1` (configuration not stated), the cytotoxicity at 10 µM worked out at 0.452%.

As to `CC(C)(N)C(=O)N1CCCC(c2cncc(Oc3cccnc3)n2)C1` (configuration not stated), the cytotoxicity at 10 µM is -20.6%.

As for `CCOCC1CN(CC2CC2)Cc2nn(CC3CC3)cc21` (configuration not stated), the cytotoxicity at 10 µM was found to be 0.748%.

For `Cc1cnc(N2CCCOC(CN3CCCCC3)C2)nc1` (configuration not stated), the cytotoxicity at 10 µM was -3.54%.

For `c1cnc(N2C[C@H](OCC3CCOCC3)[C@H]3COC[C@H]32)nc1`, the cytotoxicity at 10 µM is -1.92%.

`COc1cc(C)c(-c2ccc(F)c3c2OC(CN)C3)cc1C` (configuration not stated): the cytotoxicity at 10 µM was 20.3%.

With `CN(Cc1ccsc1)C(=O)c1cc(S(=O)(=O)N(C)C)ccc1Cl`, the cytotoxicity at 10 µM stood at 15%.

Consider `CC1CCN(CCCNC(=O)NC(C)c2nncn2C)CC1` (configuration not stated), for which the cytotoxicity at 10 µM is -11.6%.

Consider `c1ccc(-n2cnnc2CCCN2CCOCC2)cc1`, for which the cytotoxicity at 10 µM is -1.16%.

Take `CS(=O)(=O)N1CCN2C(=O)N(C3CCCCC3)C[C@H]2C1`: the cytotoxicity at 10 µM was 7.77%.

`Cc1nsc(NC(=O)NC2CCN(C)CC2)n1`: the cytotoxicity at 10 µM is -10.7%.

Turning to `Cc1cc(CN2CCCC2Cn2cccn2)no1` (configuration not stated), the cytotoxicity at 10 µM was -4.36%.

As for `O=C(C1CCOCC1)N1CCc2ncnc(-c3ccc(F)cc3)c2CC1`, the cytotoxicity at 10 µM is -6.28%.

Consider `Cc1ccccc1CN(C)C(=O)CN1CCOC(Cn2cncn2)C1` (configuration not stated), for which the cytotoxicity at 10 µM was -1.07%.

`CS(=O)(=O)CCN1CCC(=Cc2ccccc2)CC1`: the cytotoxicity at 10 µM is -2.99%.

On to `O=C(c1cocn1)N1CCC2(CC1)CC(Oc1ccccn1)CO2` (configuration not stated), for which the cytotoxicity at 10 µM worked out at 9.34%.

As to `CSCCCNC(=O)C(c1cccc(F)c1)N(C)C` (configuration not stated), the cytotoxicity at 10 µM amounted to 0.28%.

Consider `COc1c(C2CCCN2C(=O)c2ccc3[nH]cnc3c2)c(C)nn1C` (configuration not stated), for which the cytotoxicity at 10 µM was -8.04%.

Regarding `CC(C)(C)n1ncc2c1CCCC2NCc1cccc(C(N)=O)c1` (configuration not stated), the cytotoxicity at 10 µM was -0.25%.

Take `Cc1cc2nc(SCC(=O)N3CCCC3)n(Cc3ccco3)c(O)c-2n1`: the cytotoxicity at 10 µM was 7.19%.

`COC(=O)C(C)(C)NC(=O)c1cnc(Cc2ccc(F)cc2)s1`: the cytotoxicity at 10 µM was -0.538%.

For `O=C([C@H]1C[C@H]2[C@H](CCN2Cc2cccs2)O1)N1CCOCC1`, the cytotoxicity at 10 µM was 0.582%.

For `O=C(COCC1CC1)N1CCN(C(=O)Cc2ccccn2)CC1`, the cytotoxicity at 10 µM worked out at 10.3%.

Turning to `CC(CCc1ccccc1)NC(=O)CNCCCN(C)C` (configuration not stated), the cytotoxicity at 10 µM was -3.83%.

`O=C(c1ccoc1)N1CC[C@H]2OCC[C@@]2(COc2ncccc2F)C1`: the cytotoxicity at 10 µM was -9.31%.

Regarding `COCC(=O)N1CCC2(CCCN(Cc3cnn(C)c3)C2)C1` (configuration not stated), the cytotoxicity at 10 µM is -73.3%.

For the compound `CCCc1nc(C(C)(C)NC(=O)C2CC(=O)N(C3CCCC3)C2)no1` (configuration not stated), the cytotoxicity at 10 µM is -0.734%.

`CC(C)N(Cc1ccc(Cl)c(Cl)c1)C(=O)Cn1cncn1`: the cytotoxicity at 10 µM stood at 4.19%.

As to `O=C(c1ccncc1)N1CCCC(c2ncncc2-c2ccncc2)C1` (configuration not stated), the cytotoxicity at 10 µM was -17.2%.

In the case of `CC(=O)c1cccc(OCC(=O)NS(=O)(=O)c2ccc(Br)s2)c1`, the cytotoxicity at 10 µM is -19.4%.

With `O=C(c1ccccn1)N1CCc2ncnc(-c3ccncc3)c2CC1`, the cytotoxicity at 10 µM is -1.82%.

`COc1cccc(-c2n[nH]cc2CNCC2CCS(=O)(=O)C2)c1` (configuration not stated): the cytotoxicity at 10 µM was -3.54%.

For `Cc1ccc(N2C[C@H]3CCC[C@@]3(COc3cccnc3)C2)nn1`, the cytotoxicity at 10 µM came to 9.43%.

For `CCc1nnc(CNCC2CCCN2c2cccnn2)o1` (configuration not stated), the cytotoxicity at 10 µM was -10.7%.

In the case of `CCC(NC(=O)NC1CCN(S(C)(=O)=O)CC1)c1cccs1` (configuration not stated), the cytotoxicity at 10 µM is -11.6%.

In the case of `O=C(C1CCCN(c2nc3ccccc3cc2CO)C1)N1CCCC1` (configuration not stated), the cytotoxicity at 10 µM is -47.5%.

Consider `O=C1CC2(CCN(Cc3ccoc3)C2)CN1c1cncnc1` (configuration not stated), for which the cytotoxicity at 10 µM was -69.4%.

Consider `Cn1ccc(NCc2cc3cc(F)ccc3o2)n1`, for which the cytotoxicity at 10 µM was -12.4%.

In the case of `O=C(Cn1ncc2c(c1=O)CCCCC2)Nc1cccc2[nH]ccc12`, the cytotoxicity at 10 µM came to 0.417%.

Regarding `Cn1cc(NS(=O)(=O)c2ccc(OC(F)(F)F)cc2)ccc1=O`, the cytotoxicity at 10 µM stood at 33.4%.

As for `CCOCCn1nc(C)cc1C(=O)N1CCN(C(C)C)C(CC)C1` (configuration not stated), the cytotoxicity at 10 µM was -14.2%.

Turning to `CN(C)C(=O)c1cc(-c2ccccc2)[nH]n1`, the cytotoxicity at 10 µM is -4.5%.

For the compound `O=c1nc(SCc2ccc(Cl)cc2)c2c(n1CCO)CCC2`, the cytotoxicity at 10 µM is 12.3%.

On to `Cc1cccc(C2CCCN(C(=O)CN3C(=O)CCNC3=O)C2)c1` (configuration not stated), for which the cytotoxicity at 10 µM is -2.56%.

On to `CCCN1CCc2nc(N3CCOCC3)nc(NC(C)C)c2C1`, for which the cytotoxicity at 10 µM was -111%.

Turning to `CC(c1nc(C2CC2)no1)N1CCN(Cc2cccc(F)c2F)CC1` (configuration not stated), the cytotoxicity at 10 µM was -4.93%.

Consider `O=C(N1CCOCC1)N1CCN(c2ccnc3ccsc23)CC1`, for which the cytotoxicity at 10 µM was -4.48%.

Turning to `Cc1cs/c(=N\C(=O)c2c3c(nc4onc(C)c24)CCC3)[nH]1`, the cytotoxicity at 10 µM amounted to 1.26%.

In the case of `CN(C)S(=O)(=O)N1CC(c2nc(N)ncc2-c2ccc(F)cc2)C1`, the cytotoxicity at 10 µM is -4.64%.

For the compound `Cc1ncsc1C(=O)NCCn1nc2ccccn2c1=O`, the cytotoxicity at 10 µM worked out at 0.00307%.

For the compound `CC(CCN1CCn2nc(CNC(=O)N(C)C)cc2C1)c1ccccc1` (configuration not stated), the cytotoxicity at 10 µM was -11.8%.

Consider `O=C1CC(N(C(=O)c2csc(-c3ccccc3)n2)C2CC2)C(=O)N1` (configuration not stated), for which the cytotoxicity at 10 µM turned out to be 15.2%.

Take `Cc1nc2cc(O)nn2c(C)c1CCC(=O)N(C)Cc1cscn1`: the cytotoxicity at 10 µM is -2.64%.

On to `COc1ccc(CNC(=O)NC2CCN(c3ccccc3)C2=O)cc1` (configuration not stated), for which the cytotoxicity at 10 µM is -2.98%.

Consider `CC(O)CN1CCN(C(=O)Cc2ccccc2Cl)CC1` (configuration not stated), for which the cytotoxicity at 10 µM is -9.6%.

On to `CCc1cc(N2CCN(C(C)=O)CC2)n2nc(C)c(C)c2n1`, for which the cytotoxicity at 10 µM was 3.96%.

For `CC(NC(=O)Cn1cccn1)c1ccc2c(c1)OCCO2` (configuration not stated), the cytotoxicity at 10 µM was -2.23%.

With `CCOc1ccccc1C(=O)Nn1c(C)cc(C)cc1=O`, the cytotoxicity at 10 µM is -10.9%.

As to `COCCN1CCO[C@@H]2CN(C(=O)NCc3cccnc3)CC[C@@H]2C1`, the cytotoxicity at 10 µM is 6.65%.

With `CC(C)c1noc(C(C)S(=O)(=O)Cc2nc(C3CC3)no2)n1` (configuration not stated), the cytotoxicity at 10 µM was -0.828%.

Turning to `Cc1cccc(CN2CCC23CCCNC3)n1` (configuration not stated), the cytotoxicity at 10 µM was 2.55%.

Turning to `CNC(=O)c1cn[nH]c1C1CCN(Cc2ccccc2F)C1` (configuration not stated), the cytotoxicity at 10 µM is -30.8%.

Turning to `Cn1cc(-c2nc(CNCCn3cccn3)cs2)cn1`, the cytotoxicity at 10 µM was -13%.

Take `N#Cc1cccc(S(=O)(=O)NC(=O)c2csc(-c3ccco3)n2)c1`: the cytotoxicity at 10 µM came to 4.34%.

Consider `Cc1nn(C)c(Cl)c1C1CCCN1C(=O)c1cc[nH]n1` (configuration not stated), for which the cytotoxicity at 10 µM was -5.55%.

Take `CC1(C)CN(Cc2nnc(-c3cccnc3)o2)CC[C@]1(C)O`: the cytotoxicity at 10 µM is -10.2%.

Turning to `COCC(=O)N1CC[C@@H](N2CCOCC2)[C@@H]1Cc1ccccc1`, the cytotoxicity at 10 µM was -3.06%.

In the case of `Cc1nc(CNC(C)c2cccc(N3CCCC3=O)c2)cs1` (configuration not stated), the cytotoxicity at 10 µM is 5.01%.

`NC(=O)c1nc(CN2CCOC(C(F)(F)F)C2)no1` (configuration not stated): the cytotoxicity at 10 µM is -3.39%.

For the compound `COCC1CCN(C(=O)c2cccc(S(=O)(=O)NC3CCCC3)c2)C1` (configuration not stated), the cytotoxicity at 10 µM was determined as 10.8%.

For the compound `C[C@@H]1CN(c2ccc(Cl)cn2)C[C@]1(C)O`, the cytotoxicity at 10 µM came out at 4.38%.

In the case of `CS(=O)(=O)NCc1cncc2c1CCN(C(=O)N1CCCC1)C2`, the cytotoxicity at 10 µM was determined as 12.8%.

As to `CCC(Nc1cccc(OC)c1)C(=O)NCc1ccc2[nH]c(=O)[nH]c2c1` (configuration not stated), the cytotoxicity at 10 µM was determined as 1.67%.

In the case of `O=S(=O)(Cc1nc(C2CC2)no1)c1ccccc1F`, the cytotoxicity at 10 µM amounted to 8.11%.

Regarding `O=C(NCC1CC1)[C@H]1C[C@@H]2[C@@H](C1)OCCN2Cc1cccnc1`, the cytotoxicity at 10 µM is 4.09%.

For `CCn1cc(S(=O)(=O)N2CCC3(CCCN(CC4CCC4)C3=O)C2)cn1` (configuration not stated), the cytotoxicity at 10 µM was 2.45%.

Regarding `O=C(COCc1nc(-c2ccncc2)no1)N1CCCCC1`, the cytotoxicity at 10 µM was 5.4%.

For `CCNC(=O)NC1CCN(c2ccc(S(=O)(=O)CC)cc2)CC1`, the cytotoxicity at 10 µM was 7.89%.

For the compound `COCCN1CCN(CC(O)c2ccc(OC(F)(F)F)cc2)CC1` (configuration not stated), the cytotoxicity at 10 µM is -22.1%.

Consider `Cc1cc(C)cc(NC(=O)Cc2c(C)nc3c(c2C)c(=O)[nH]n3C)c1`, for which the cytotoxicity at 10 µM is 10.6%.

Consider `COC(=O)c1ccc2nc(CO[C@H]3CN(CC4CC4)C[C@H]3F)[nH]c2c1`, for which the cytotoxicity at 10 µM is 2.52%.

`CC(C)c1nnc2n1CCN(C(=O)c1ccc(S(C)(=O)=O)cc1)C2`: the cytotoxicity at 10 µM is -0.252%.

On to `CCOc1ccccc1OC1CCN(C(=O)c2cnsn2)CC1`, for which the cytotoxicity at 10 µM was 0.32%.

On to `Cc1nc(C2CN(C)CCO2)cc(N2CCC(C(N)=O)CC2)n1` (configuration not stated), for which the cytotoxicity at 10 µM is -22.8%.

For the compound `Cc1ccc(F)cc1C(=O)OCC1CCCN1C(N)=O` (configuration not stated), the cytotoxicity at 10 µM was determined as 5.01%.

Consider `CCc1ccccc1OC1CN(C(=O)CN(C)Cc2ccncc2)C1`, for which the cytotoxicity at 10 µM is -4.55%.

On to `CC(=O)c1cccc(NC(=O)CN2CCCCC2C2OCCO2)c1` (configuration not stated), for which the cytotoxicity at 10 µM is -10.5%.

For `Cc1ncsc1CN(C)C(=O)CC1CCOc2ccccc21` (configuration not stated), the cytotoxicity at 10 µM stood at 20.2%.

Take `CSc1ccccc1NC(=O)CCN1CCC(C(=O)N(C)C)CC1`: the cytotoxicity at 10 µM came out at 6.47%.

Take `CN1CCc2c(C#N)c(NCc3ccco3)n3cnnc3c2C1`: the cytotoxicity at 10 µM was -13.7%.

For the compound `CN(C)c1ncnc2c1CCN(C(=O)c1sccc1S(N)(=O)=O)C2`, the cytotoxicity at 10 µM stood at 0.192%.

With `CC(NC(C)(C)CN)c1ccccc1` (configuration not stated), the cytotoxicity at 10 µM is 2.62%.

(Values after ChEMBL document CHEMBL4513216, “Probing the Open Global Health Chemical Diversity Library for Multistage-Active Starting Points for Next-Generation Antimalarials” (ACS Infect Dis, 2020).)
